From PubChem BioAssay
Bfl-1 A1 inh – inhibitors of the anti-apoptotic protein A1, read as caspase activation. 330,000 tested, 0.066% active. caspase activation, % (concentration not given with the values). MEF A1-2A-BIM cells, Caspase-Glo 3/7 luminescence, 3 h; percent of clofoctol response, vehicle zero;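 active = over half of replicate activation scores above 10%, or exactly half above 10 with the replicate mean above 10; inconclusive = replicate mean below 10 yet half the replicates above 10; inactive = over half of replicates below 10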
Tb MetRS inh – Trypanosoma brucei MetRS inhibition | purified T. brucei MetRS, ATP depletion, Kinase-Glo luminescence | inhibition, % at 11.9 µM | 360,000 tested, 0.4% active;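 active = inhibition above a per-plate cutoff of the control wells' mean inhibition plus 3 SD, cut at about 5.5% in these data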
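assay system = parasite MetRS enzyme | timing = 15 min preincubation, 2 h reaction, all 25 °C | evaluation = percent inhibition relative to median high and low control wells | medium = HEPES buffer containing pyrophosphatase, BSA, spermine, DTT | compound = single dose, 11.9 µM final nominal, 0.9% final DMSO | detection = Kinase-Glo luminescence, ATP depletion format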
MC4R antag cAMP – human MC4R antagonism in cAMP assay | 360,000 tested, 0.48% active | P32245 | MC4R-expressing cells, MTII-stimulated cAMP, LANCE TR-FRET | AID 540295 | inhibition, % at 6.5 µM;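 active = inhibition above its plate's cutoff, the mean of tested wells on that plate plus 3 SD, cut at about 29% in these data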
Target sequence (P32245 whole entry, looked up): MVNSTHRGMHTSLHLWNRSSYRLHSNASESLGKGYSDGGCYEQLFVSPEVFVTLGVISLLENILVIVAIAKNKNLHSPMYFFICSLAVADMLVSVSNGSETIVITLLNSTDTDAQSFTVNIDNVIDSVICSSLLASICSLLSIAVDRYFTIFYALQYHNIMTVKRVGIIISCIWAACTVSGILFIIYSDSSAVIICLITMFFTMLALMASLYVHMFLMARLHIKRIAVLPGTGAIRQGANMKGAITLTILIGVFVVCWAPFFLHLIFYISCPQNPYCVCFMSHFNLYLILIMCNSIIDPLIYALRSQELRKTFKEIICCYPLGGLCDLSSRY
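System: U2OS-MC4R stable cell line; Technique: Eu-cAMP/anti-cAMP TR-FRET, emission 671 nm; Repeats: single well per compound; Also added: Melanotan II; Dosing: one concentration, 6.5 µM nominal; Schedule: 30-min compound, 1-h challenge, 1-h detection, room temperature.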
MC4R barr agon – activates human MC4R beta-arrestin recruitment | P32245 | U2OS MC4R beta-arrestin complementation, luminescence; percent of melanotan II response, DMSO zero | activation, % at 8.9 µM | 360,000 tested, 0.98% active | AID 540308;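 active = activation above a per-plate cutoff, the mean activation of sample wells on that plate plus 3 SD, cut at about 8% in these data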
NLRP3 yeast inh – blocks the NALP3 inflammasome reconstituted in yeast. 330,000 tested, 0.39% active. AID 2825. inhibition, % at 10 µM. Yeast reconstituted NLRP3/ASC/caspase-1, beta-gal luminescence, 24 h;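 active = inhibition of 50% or more; inactive = inhibition below 50%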
NALP1 inh – inhibitors of NALP1 inflammasome in yeast; inhibition, % at 10 µM; S. cerevisiae NALP1/ASC/caspase-1 growth, X-gal OD620, 72 h; 280,000 tested, 0.61% active; in the data active = inhibition mostly above about 24%, no sharp cut-off; inactive = mostly below about 32%
Each line names hits and unclear results; the compound was inactive in the other large screens. Rows were chosen to be rich in hits. Some 2.5% of all compounds tested hit in one or more screens of this group.

COc1ccc(S(=O)(=O)N2CCCCCC2)cc1NC(=O)CN(C)Cc1ccc2c(c1)OCO2	none (no result: NALP1 inh)
O=C1C=CC(=O)N1c1ccc(OC(F)F)cc1	MC4R antag cAMP 36.6, NALP1 inh 111.8 (no result: NLRP3 yeast inh)
CCOC1=C2CN(S(=O)(=O)c3ccc(C)cc3)C(c3ccc(CC)cc3)CC2n2c(=O)n(-c3ccccc3)c(=O)n2C1 (centres undefined)	none (no result: Bfl-1 A1 inh, MC4R antag cAMP, MC4R barr agon, NLRP3 yeast inh, NALP1 inh)
COc1cc(CNc2cccc(F)c2)cc(Br)c1O	NALP1 inh 32
FC(F)(F)c1nc2nc(Cl)c(Cl)nc2[nH]1	none (no result: Bfl-1 A1 inh, NLRP3 yeast inh, NALP1 inh)
CCOc1cc(Br)cc(/C=C2\SC(=Nc3ccccc3)NC2=O)c1O	MC4R barr agon 10.2
CC(OC(=O)c1cccc(S(=O)(=O)N2CCOCC2)c1)C(=O)NC1CCCCC1C (centres undefined)	none (no result: NALP1 inh)
CCN(c1ccc(OC)cc1)S(=O)(=O)c1nnc(NC(=O)COc2ccc(F)cc2)s1	none
O=C(c1ccccc1)c1cc2cc(Cl)ccc2[nH]1	MC4R barr agon 8.3
Cc1cc(C)n2c(SC(C)C(=O)NC3(C#N)CCCCC3)nnc2n1 (centres undefined)	none (no result: Bfl-1 A1 inh, NALP1 inh)
Cc1ccc(NC(=O)C2=NNC(=O)CC2)cc1F	NALP1 inh 36
CCC1CCCCN1C(=O)CSc1nnc(-c2ccc(OC)cc2)o1 (centres undefined)	NALP1 inh 44
CC(C)(C)OC(=O)NCCCC[C@H](NC(=O)c1nc[nH]c1C(=O)NCC(=O)OCc1ccccc1)C(=O)OC(C)(C)C	none
O=C1CN(C(=O)CSc2nc3cc(Cl)ccc3c(=O)n2Cc2ccccc2)c2ccccc2N1	none
C[C@H](O)[C@@H]1C(=O)N2CCc3ccc(-c4ccccc4)cc3[C@@H]2C[C@@H]1N(C)C(=O)c1ccc(C#N)cc1	none (no result: Bfl-1 A1 inh, NLRP3 yeast inh, NALP1 inh)
C=CCNCCCOc1ccc(Cl)cc1Br	NALP1 inh 46.4
O=C(OCc1ccc(Br)cc1)c1cnc(Cl)c(Cl)c1	MC4R antag cAMP 33
Cc1nn(-c2ccccc2)nc1C(=O)c1c(C)[nH]n(-c2ccccc2)c1=O	none (no result: NALP1 inh)
O=C(NC(=S)Nc1ccccc1)c1cc([N+](=O)[O-])ccc1N1CCOCC1	NALP1 inh 26.5
Cc1ccc(SCC(=O)Nc2cccc(C)c2)cc1	none
COc1ccccc1CNC(=O)COc1cccnc1[N+](=O)[O-]	none
COc1ccc(C(=O)Nc2cccc(C(=O)Nc3cc(C)ccn3)c2)cc1	none (no result: Bfl-1 A1 inh, NLRP3 yeast inh, NALP1 inh)
CC1(NC(=S)Nc2ccccc2)CCS(=O)(=O)C1 (centres undefined)	MC4R barr agon 9.1
COc1cc(C)c(S(=O)(=O)N2CCN(C)CC2)cc1C	none
Cc1ccc(S(=O)(=O)NCC(=O)OCC(=O)N2N=C(c3ccc(Cl)cc3)CC2c2ccco2)cc1C (centres undefined)	MC4R barr agon 9.2
CCN1CCCC1CN(Cc1cc2ccc(C)cc2[nH]c1=O)C(=S)Nc1ccccc1C(=O)OC (centres undefined)	NALP1 inh 37.0
Cc1cc(C)cc(N2C(=O)C=CC2=O)c1	MC4R antag cAMP 33 (no result: Bfl-1 A1 inh, NLRP3 yeast inh, NALP1 inh)
COc1ccc(-c2cn3cc(C(=O)NN)ccc3n2)cc1	none
CCCCCC(=O)Nc1ncc2c(n1)CC(c1cccs1)CC2=O (centres undefined)	NALP1 inh 38
CCOC(=O)CNC(=O)CSc1nnc(C)c(=O)[nH]1	none
O=C(Nc1cccc(-c2nc3cccnc3s2)c1)c1ccc(Cl)nc1	MC4R barr agon 8.6 (no result: NALP1 inh)
Cc1cc2nc3c(nc2cc1C)CCCC3	none
O=C(CCc1nc(-c2ccccc2)c(-c2ccccc2)o1)OCc1ccc(Cl)cc1	NALP1 inh 37
CC1Cc2ccccc2N1S(=O)(=O)c1cnc(Cl)c(Cl)c1 (centres undefined)	none
O=[N+]([O-])c1cc(F)cc(F)c1Nc1ccc(F)cc1	none (no result: Bfl-1 A1 inh, NLRP3 yeast inh, NALP1 inh)
CCOC(=O)c1c(S(=O)(=O)N2CCN(c3ccc(F)cc3)CC2)c(C)n(C)c1C	none
CCOC(=O)c1cc2sc(C)cc2n1CC(=O)N1CCN(C(=O)c2ccco2)CC1	none
Cc1cc(C)cc(NC(=O)c2cnn(-c3ccccc3)c2C2CCNCC2)c1	NALP1 inh 23
O=C(N/N=C/c1ccc2c(c1)OCO2)C1CC1	none
CCCc1nn(C)c2c(=O)[nH]c(-c3cc(S(=O)(=O)N(CCO)CCO)ccc3OCC)nc12	NALP1 inh 30
Cc1ccc(NC(=O)/C=C\C(=O)NCC(=O)O)cc1C	NALP1 inh 56.9
COc1ccc(-c2cc3c(=O)n(CC(=O)Nc4cccc(Cl)c4)ncn3n2)cc1	none
CCOC(=O)c1cc2sc(C)cc2n1CC(=O)N1CCOCC1	NALP1 inh 36
Brc1cccc(-c2n[nH]c(-c3ccccc3)n2)c1	NALP1 inh 29
CC1(C)SC2c3ccccc3C(=O)N2C1C(=O)O (centres undefined)	none (no result: Bfl-1 A1 inh, NLRP3 yeast inh, NALP1 inh)
COc1ccc(CNC(=O)C(=O)NCc2cccnc2)cc1	NALP1 inh 28
O=C(Nc1ccc2oc(-c3ccc4ccccc4c3)nc2c1)c1ccc2c(c1)OCCO2	MC4R barr agon 8.6
c1ccc(-c2ccc(C3=Nn4c(nnc4-c4cc(-c5ccccc5)n[nH]4)SC3)cc2)cc1	MC4R barr agon 9.7
O=C(COC(=O)c1ccc(Cl)c(Cl)c1)NC1CCCC1	none
CCCn1c(COc2ccc(C(=O)O)cc2)nc2ccccc21	NALP1 inh 43
CCCS(=O)(=O)NC(=O)C1(C)CCCN(C(=O)/C=C/c2ccccc2)C1 (centres undefined)	none (no result: Bfl-1 A1 inh, NLRP3 yeast inh, NALP1 inh)
CCN(CC)c1ccc(C(=O)NNC(=O)C2CCN(c3ncnc4sc(C)c(C)c34)CC2)cc1	none (no result: Bfl-1 A1 inh, NLRP3 yeast inh, NALP1 inh)
O=C(NC1CCCC1)c1cccc2c1C(=O)c1ccc(/C=C/c3ccccc3)cc1S2(=O)=O	Bfl-1 A1 inh 40 (no result: NALP1 inh)
O=C(Nc1ccc(NC(=O)c2cccs2)c(Cl)c1)c1ccco1	none
O=C(CCl)Nc1cccc(Oc2cnccn2)c1	none
Cc1ccc2oc(-c3cccc(NC(=O)Cc4cccs4)c3)nc2c1	MC4R barr agon 13.3
Oc1ccc(-c2nnc(Nc3cccc(O)c3)c3ccccc23)cc1	NALP1 inh 43.9
CCN(CC)C(=S)SSC(=S)N(CC)CC	NALP1 inh 102
Cc1ccc(NC(=O)Cn2cccc2)cc1C	none
c1ccc2c(c1)NCC1CCCN21 (centres undefined)	none
CCn1c(SCC(=O)N2CCCC(C)C2)nnc1-c1ccc(S(=O)(=O)N2CCN(C)CC2)cc1 (centres undefined)	NALP1 inh 35
COC(=O)c1[nH]c2c(c1C)C(=O)CCC2	NALP1 inh 33
Cn1cnnc1SCC(=O)Nc1sc2c(c1C#N)CCCCC2	none
COc1cc(/C=C2\CCC/C(=C\c3ccc(O)c(OC)c3)C2=O)ccc1O	MC4R barr agon 30
Cc1cc(-n2c(SCC(=O)Nc3ccc(Br)cc3)nc3n[nH]c(C)c3c2=N)ccc1Cl	MC4R barr agon 19
